From ChEMBL document CHEMBL1147053, “HIV protease inhibitors block the zinc metalloproteinase ZMPSTE24 and lead to an accumulation of prelamin A in cells” (Proc Natl Acad Sci U S A, 2007) come the findings set out here.

As usually defined, the IC50 is the midpoint of a concentration-inhibition curve. High values mean weaker potency, low ones greater potency.

The nature of data set [1]: Toxicity in mouse fibroblast cells assessed as accumulation of prelamin A at 20 uM after 10 days by Western blot. In kind it is cell-based. The settings on record: 240 h. The method, boiled down: (§1)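 WT mouse fibroblasts were treated 10 days with drug (NVP at 200 and 400 μM; STV at 20 and 40 μM; LPV at 20 μM) or DMSO vehicle. Prelamin A accumulation was assessed on Western blots of cell extracts.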

Data set [2] is described as follows: Toxicity in mouse fibroblast cells assessed as accumulation of prelamin A at 40 uM after 10 days by Western blot. The settings on record: 240 h. In kind it is cell-based. The method, boiled down: as §1
For orientation: A western blot detects proteins with antibodies after separation by electrophoresis.

Data set [3] concerns HeLa. As to the kind of experiment: Toxicity in human HeLa cells transfected with GFP-prelamin A construct assessed as accumulation of uncleaved protein at 20 uM by Western blot. The format is cell-based. The method, boiled down: (§2)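 Cells were transiently transfected at 80% confluency with a GFP fused to the C-terminal 118 aa of prelamin A. Four hours later, the medium was changed to MEM/10% FBS and drug was added for 18 h (overnight). Uncleaved and cleaved fusion protein were resolved on Western blots probed with anti-GFP and anti-prelamin A antibodies.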

Data set [4] can be described thus: Toxicity in mouse fibroblast cells assessed as accumulation of prelamin A at 200 uM after 10 days by Western blot. The format is cell-based. The settings on record: 240 h. The method, boiled down:
(§3)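 Wild-type mouse fibroblasts were grown at 37 °C in 5% CO₂ in MEM or DMEM with 10% FBS, 2 mM L-glutamine and vitamin/amino acid supplements. Cells were exposed for 10 days to drug (200 mM DMSO stock) or DMSO vehicle. Extracts were run on 4–12% Bis-Tris gels and immunoblotted for lamin A/C, prelamin A (antiserum "b", 1:4,000) and actin.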

Data set [5] is described as follows: Toxicity in mouse fibroblast cells assessed as accumulation of prelamin A at 400 uM after 10 days by Western blot. In kind it is cell-based. The settings on record: 240 h. The method, boiled down:
as §3

Data set [6] can be described thus: Inhibition of farnesyl transferase. The method, boiled down: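 FTase (50 ng) was incubated with 500 nM [³H]FPP and 1 μM recombinant H-Ras substrate for 10 min at 30°C, with or without drug. Protein was precipitated and glass-fibre filtered, and incorporated radiolabelled isoprenoid was counted by scintillation. Values are the mean of triplicate determinations.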

The nature of data set [7]: Toxicity in mouse fibroblast cells assessed as accumulation of prelamin A at 20 uM after 48 hrs by Western blot. The format is cell-based. The method, boiled down:
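Mouse fibroblasts were exposed 48 h to drug (20 μM), FTI (5 μM) or DMSO. Prelamin A was detected on Western blots of cell extracts.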

Data set [8] concerns Fibroblast. The data set is described as follows: Effect on HDJ2 farnesylation in mouse fibroblast cells at 20 uM after 24 hrs by Western blot. The format is functional, cell-based. The method, boiled down: (§4)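 Wild-type fibroblasts exposed 24 h to drug (20 μM) or DMSO vehicle, with GGTI-298 (15 μM) and FTI (5 μM) run alongside. Isoprenylation was judged by band mobility on Western blots. HDJ-2 extracts were resolved on 15% acrylamide/0.08% bisacrylamide SDS/PAGE; Rap1A was probed with anti-Rap1A and anti-Rap1 antibodies.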

Data set [9] has as its system Fibroblast. The data set is described as follows: Effect on Rap1A isoprenylation in mouse fibroblast cells at 20 uM after 24 hrs by Western blot. In kind it is functional, cell-based. The method, boiled down: as §4
The target in data set [10] is Protein-S-isoprenylcysteine O-methyltransferase (Homo sapiens) (UniProt O60725). The data set is described as follows: Inhibition of human ICMT expressed in yeast assessed as methylation of N-acetyl-farnesylcysteine.
For data set [11], the target named is T1, CAAX prenyl protease 2 (Mus musculus) (UniProt P57791).
T1 sequence (whole entry): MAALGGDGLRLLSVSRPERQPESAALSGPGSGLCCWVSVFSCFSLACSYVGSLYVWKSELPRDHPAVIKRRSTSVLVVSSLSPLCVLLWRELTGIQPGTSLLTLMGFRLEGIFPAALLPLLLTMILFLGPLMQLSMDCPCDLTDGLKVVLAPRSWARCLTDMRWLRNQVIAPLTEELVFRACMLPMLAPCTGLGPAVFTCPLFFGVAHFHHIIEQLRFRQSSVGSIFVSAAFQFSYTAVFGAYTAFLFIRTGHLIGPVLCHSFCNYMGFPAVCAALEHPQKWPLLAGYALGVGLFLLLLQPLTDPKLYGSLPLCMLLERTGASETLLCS
The data set is described as follows: Inhibition of mouse RCE1 expressed in delta ste24 delta rce1 yeast. The method, boiled down:
(§5)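 Coupled endoproteolysis/methylation assay. Δste24Δrce1 yeast membranes overexpressing mouse ZMPSTE24 or RCE1 (5 μg) plus CH2733 Ste14p membranes (8 μg) were incubated with farnesylated 15-mer a-factor peptide (5 μM for ZMPSTE24, 25 μM for RCE1) and 20 μM [¹⁴C]SAM in 100 mM Tris·HCl pH 7.5 for 30 min at 30°C. Reactions were stopped with NaOH/SDS, and base-releasable [¹⁴C]methanol was measured by vapor diffusion. IC50 values were fitted.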

Data set [12] concerns the target T2, CAAX prenyl protease 1 homolog (Mus musculus, UniProt Q80W54).
T2 sequence (Q80W54 whole entry): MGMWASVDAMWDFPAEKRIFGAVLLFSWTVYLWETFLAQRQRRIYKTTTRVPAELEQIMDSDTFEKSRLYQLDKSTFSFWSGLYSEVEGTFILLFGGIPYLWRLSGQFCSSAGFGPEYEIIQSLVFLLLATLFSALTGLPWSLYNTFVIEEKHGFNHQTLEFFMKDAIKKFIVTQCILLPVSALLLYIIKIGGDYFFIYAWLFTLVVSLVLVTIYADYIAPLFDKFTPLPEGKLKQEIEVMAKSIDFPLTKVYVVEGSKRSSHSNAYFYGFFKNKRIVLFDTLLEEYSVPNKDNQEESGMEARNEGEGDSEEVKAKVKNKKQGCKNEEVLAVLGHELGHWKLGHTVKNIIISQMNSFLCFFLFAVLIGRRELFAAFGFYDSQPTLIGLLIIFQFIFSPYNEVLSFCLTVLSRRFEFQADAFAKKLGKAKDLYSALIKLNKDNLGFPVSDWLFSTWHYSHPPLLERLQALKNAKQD
As to the kind of experiment: Inhibition of mouse ZMPSTE24 expressed n delta ste24 delta rce1 yeast. The method, boiled down: as §5

Data set [13] relates to Fibroblast. As to the kind of experiment: Effect on change in ZMPSTE24 mRNA expression level in mouse fibroblasts at 20 uM after 10 days by PCR. In kind it is functional, cell-based.
Data set [14] relates to Fibroblast. The data set is described as follows: Effect on change in ZMPSTE24 protein level in mouse fibroblasts at 20 uM after 10 days by Western blot. In kind it is functional, cell-based.
A short description of data set [15]: Toxicity in RCE1 deficient mouse fibroblast cells assessed as accumulation of prelamin A at 20 uM after 24 hrs by Western blot. The format is cell-based. The method, boiled down:
(§6)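 Rce1−/− or Icmt−/− mouse embryonic fibroblasts were treated 24 h with drug (20 μM) or DMSO, with FTI (5 μM) as a comparator. Extracts were run on 4–12% Bis-Tris gels and Western blotted for lamin A/C and prelamin A, using antiserum "b", which recognises both farnesylated and nonfarnesylated forms.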

Data set [16] in a line: Toxicity in human AG08470 cells assessed as accumulation of prelamin A at 20 uM after 10 days by Western blot. The format is cell-based. The following applies: 240 h. The method, boiled down: (§7)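 WT human fibroblasts were cultured in MEM or DMEM with 10% FBS at 37°C, 5% CO₂, then treated 10 days with drug (20 μM), FTI (5 μM) or DMSO. Western blots were probed for lamin A/C, prelamin A antisera "a" (nonfarnesylated only) and "b", and actin. Prelamin A was quantified by image analysis relative to lamin C and to mature lamin A.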

Data set [17] in a line: Toxicity in human AG07095 cells assessed as accumulation of prelamin A at 20 uM after 10 days by Western blot. The format is cell-based. The following applies: 240 h. The method, boiled down: as §7
Data set [18] in a line: Toxicity in ICMT deficient mouse fibroblast cells assessed as accumulation of prelamin A at 20 uM after 24 hrs by Western blot. The format is cell-based. The method, boiled down: as §6
Data set [19] has as its system HEK293. As to the kind of experiment: Toxicity in HEK293 cells transfected with GFP-prelamin A construct assessed as accumulation of uncleaved protein at 20 uM by Western blot. The format is cell-based. The following applies: human, hek293, 20 µM. The method, boiled down:
as §2

For data set [20], the system named is HEK293. As to the kind of experiment: Toxicity in HEK293 cells transfected with GFP-prelamin A construct assessed as accumulation of uncleaved protein by Western blot. The settings on record: human.

Calls of active or inactive are those of the source. The calls are words filed in the database; no cut-off is given here.

Chain of Protein-S-isoprenylcysteine O-methyltransferase (Homo sapiens) (O60725 whole entry): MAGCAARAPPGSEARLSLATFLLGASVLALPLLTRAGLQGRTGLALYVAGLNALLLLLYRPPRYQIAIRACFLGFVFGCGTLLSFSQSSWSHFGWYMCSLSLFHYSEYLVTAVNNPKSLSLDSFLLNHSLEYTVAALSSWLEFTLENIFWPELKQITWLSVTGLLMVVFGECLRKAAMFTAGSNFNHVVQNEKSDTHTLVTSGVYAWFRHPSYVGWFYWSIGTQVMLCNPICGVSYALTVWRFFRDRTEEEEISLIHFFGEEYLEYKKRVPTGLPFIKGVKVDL

For the compound `Cc1cn([C@H]2C=C[C@@H](CO)O2)c(=O)[nH]c1=O` [STAVUDINE], the Activity result in data set [1], in data set [2] and in [3] was “Non-toxic” in each case.

In the case of `Cc1ccnc2c1NC(=O)c1cccnc1N2C1CC1` [NEVIRAPINE], the Activity result in [4], in [5] and in data set [3] was “Non-toxic” each time.

With `COC(=O)N[C@H](C(=O)N[C@@H](Cc1ccccc1)[C@@H](O)CN(Cc1ccc(-c2ccccn2)cc1)NC(=O)[C@@H](NC(=O)OC)C(C)(C)C)C(C)(C)C` [ATAZANAVIR], the result in data set [6] was inactive. The Activity result in data set [7] and in [3] was “Toxic” throughout.

With `Cc1cccc(C)c1OCC(=O)N[C@@H](Cc1ccccc1)[C@@H](O)C[C@H](Cc1ccccc1)NC(=O)[C@H](C(C)C)N1CCCNC1=O` [LOPINAVIR], the outcome in data set [8], in [9], in data set [6], in [10], in data set [11] and in [13] was inactive. Besides, in [14], the result was inactive. This compound showed an IC50 in [12] of 18.4 µM. Further, the Activity entry in data set [15], in data set [16], in data set [17], in [7], in data set [18] and in data set [1] was “Toxic” each time. Moreover, the Activity result in data set [3] and in data set [19] was “Toxic” in each case.

In the case of `CCC[C@@]1(CCc2ccccc2)CC(O)=C([C@H](CC)c2cccc(NS(=O)(=O)c3ccc(C(F)(F)F)cn3)c2)C(=O)O1` [TIPRANAVIR], in [11], the result was inactive. Besides, half-maximal inhibition in data set [12] (IC50) was put at 1.2 µM. The Activity entry in data set [20] is listed as “Toxic”.
